For assay [1], the system named is Radical scavenging activity. Nature of the assay: Antioxidant activity assessed as DPPH radical scavenging activity at 25 ug/mL after 30 mins by spectrophotometry. Type of assay: functional. The gist of the method: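 Test sample in DMSO (1 mg/mL stock) was mixed with 0.1 M Tris–HCl pH 7.4 and 0.5 mM DPPH in absolute ethanol. The mixture was shaken and kept in the dark 30 min, then absorbance read at 517 nm. Scavenging (%) = (1 − B/A) × 100 against a control without sample.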
(Loss of DPPH colour is used to gauge radical scavenging.)

The species entered for assay [2] is Rattus norvegicus. Nature of the assay: Inhibition of rat intestinal alpha-glucosidase at 100 ug/mL after 5 mins by spectrophotometry. The gist of the method: (§1)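 Enzyme source was the supernatant of sonicated rat intestinal homogenate after centrifugation. Sample (5 mg/mL DMSO stock) in 100 mM phosphate buffer pH 6.8 was preincubated with enzyme for 5 min, then 5 mM p-nitrophenyl-α-D-glucopyranoside added. p-Nitrophenol was read at 405 nm 5 min later, with substrate-free blanks and a DMSO control. Inhibition (%) = (1 − B/A) × 100; IC50 by logarithmic regression.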

The nature of assay [3]: Inhibition of rat intestinal alpha-glucosidase after 5 mins by spectrophotometry. The gist of the method:
as §1

The species entered for assay [4] is Rattus norvegicus. Briefly: Mixed noncompetitive inhibition of rat intestinal alpha-glucosidase at 10.6 uM by Lineweaver-Burke plot analysis. An outline of the steps: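 Conditions follow the rat intestinal α-glucosidase/p-NPG assay, but Vmax kinetics were recorded over 10 min at 30 s intervals after a 10 s lag following substrate addition. Substrate was used at various dilutions, with or without preincubation of inhibitor. Data were analysed on a Lineweaver–Burk plot.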

Assay [5] deals with Rattus norvegicus. Briefly: Antihyperglycemic activity in overnight fasted starch-induced hyperglycemic Wistar rat assessed as decrease in plasma glucose level at 100 mg/kg, po administered 15 mins before starch challenge measured after 30 to 120 mins by glucose oxidase method. Also on record: dose 100 mg/kg. Type of assay: functional, organism-based. The gist of the method: (§2)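 Wistar rats of either sex (195–215 g), housed at 22 °C with a 12 h light/dark cycle, fasted overnight. Test agent suspended in normal saline and given orally by gastric intubation; controls received saline. Soluble starch (2 g/kg in saline) fed 15 min later. Retro-orbital blood was collected into EDTA for plasma glucose at 0–120 min. Plasma glucose AUC by trapezoid formula.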

Assay [6] deals with Rattus norvegicus. Briefly: Antihyperglycemic activity in overnight fasted starch-induced hyperglycemic Wistar rat assessed as decrease in plasma glucose level at 10 mg/kg, po administered 15 mins before starch challenge measured after 30 to 120 mins by glucose oxidase method. The format is functional, organism-based. Also on record: dose 10 mg/kg. An outline of the steps: as §2

pIC50: −log10 of the molar value. Active and inactive are the calls of the source. The calls are words filed in the database; no cut-off is given here.

This note sets out measurements from ChEMBL document CHEMBL1157678, “alpha-Glucosidase inhibitory antihyperglycemic activity of substituted chromenone derivatives” (Bioorg Med Chem, 2010).

By inhibition is commonly meant the relative decrease from the control value, in per cent. A word on the pIC50: it is the negative decadic logarithm of the IC50, by convention in mol/L. A high value points to a small IC50. For the molecule `CC(=O)c1cc2cc(-c3cncnc3)ccc2oc1=O`, the outcome in assay [1] was inactive. In the assay listed under Rattus norvegicus [2], the inhibition came to 83.5%. In assay [3], this molecule had a pIC50 of 4.43.

For the molecule `CCOC(=O)c1cc2cc(-c3ccc(F)cc3)ccc2oc1=O`, the result in assay [1] was inactive. In the assay filed under Rattus norvegicus [2], this molecule returned an inhibition of 66.7%. In addition, in assay [3], the negative-log IC50 (pIC50) was 4.42.

For the molecule `CC(=O)c1cc2ccccc2oc1=O`, the Activity in assay [1] was 0.83%. For the same molecule, the inhibition in the assay filed under Rattus norvegicus [2] came to 53.2%.

On to `Cc1c(Cl)c(=O)oc2cc(O)ccc12`, for which the Activity in assay [1] came to 20.8%. Moreover, the inhibition in the assay listed under Rattus norvegicus [2] turned out to be 77.8%. The same molecule had a negative-log IC50 (pIC50) in assay [3] of 3.89.

As to `CC(=O)c1cc2cc(-c3ccc(C)cc3)ccc2oc1=O`, the result in assay [1] was inactive. Further, the inhibition in the assay listed under Rattus norvegicus [2] turned out to be 86.5%. In assay [3], this molecule showed a pIC50 of 4.28.

In the case of `O=c1cc(CCl)c2ccc(O)cc2o1`, in assay [1], the Activity came out at 1.32%. In the assay listed under Rattus norvegicus [2], the inhibition is 78.3%. In addition, the pIC50 in assay [3] was 3.61.

On to `CC(=O)c1cc2cc(-c3ccc(Cl)cc3)ccc2oc1=O`, for which the Activity in assay [1] was found to be 12.5%. Besides, the inhibition in the assay listed under Rattus norvegicus [2] was found to be 76.9%. The molecule further showed a pIC50 in assay [3] of 4.02.

In the case of `CC(=O)c1cc2cc(Br)ccc2oc1=O`, in assay [1], the Activity amounted to 1.52%. Moreover, the inhibition in the assay filed under Rattus norvegicus [2] was determined as 31.9%.

In the case of `COc1ccc(-c2ccc3oc(=O)c(C(C)=O)cc3c2)cn1`, the inhibition result in the assay listed under Rattus norvegicus [4] was “Active”. Moreover, the result with Rattus norvegicus [5] was Active. For the same molecule, the outcome in assay [1] was inactive. Besides, the inhibition in the assay filed under Rattus norvegicus [2] worked out at 86%. In assay [3], this molecule gave a negative-log IC50 (pIC50) of 4.55.

Take `CC(=O)c1cc2cc(-c3ccccc3)ccc2oc1=O`: the Activity in assay [1] stood at 19.6%. For the same molecule, the inhibition entry in the assay filed under Rattus norvegicus [2] was “inactive”.

Regarding `COc1ccc(-c2ccc3oc(=O)c(C#N)c(C)c3c2)cn1`, the Activity in assay [1] amounted to 35%. The inhibition in the assay filed under Rattus norvegicus [2] is 93.1%. Also, the pIC50 in assay [3] was 4.35.

Take `O=C(c1ccccc1)c1cc2cc(-c3ccccc3)ccc2oc1=O`: the Activity in assay [1] turned out to be 2.45%. Besides, the inhibition in the assay filed under Rattus norvegicus [2] was 70%. Further, in assay [3], the pIC50 was 4.28.

Take `CCOC(=O)c1cc2cc(-c3ccccc3)ccc2oc1=O`: the Activity in assay [1] was determined as 4.8%. In the assay filed under Rattus norvegicus [2], the inhibition amounted to 77.1%. Besides, the pIC50 in assay [3] was 3.73.

In the case of `CCOC(=O)c1cc2ccc(O)cc2oc1=O`, the result in assay [1] was inactive. This molecule returned an inhibition in the assay filed under Rattus norvegicus [2] of 77.6%. The molecule also had a pIC50 in assay [3] of 4.04.

`CC(=O)c1cc2cc(-c3cccnc3)ccc2oc1=O`: the Activity in assay [1] amounted to 3.72%. In addition, the inhibition in the assay filed under Rattus norvegicus [2] came to 96.4%. In assay [3], this molecule had a negative logarithm of the IC50 (pIC50) of 4.24.

Consider `CCOC(=O)c1cc2cc(-c3ccc(C)cc3)ccc2oc1=O`, for which the result in assay [1] was inactive. This molecule also displayed an inhibition in the assay listed under Rattus norvegicus [2] of 65.9%. Besides, the negative logarithm of the IC50 (pIC50) in assay [3] was 3.95.

On to `C[C@H]1O[C@H](O[C@H]2[C@H](O)[C@@H](O)[C@@H](O[C@H]3[C@H](O)[C@@H](O)C(O)O[C@@H]3CO)O[C@@H]2CO)[C@H](O)[C@@H](O)[C@@H]1N[C@H]1C=C(CO)[C@@H](O)[C@H](O)[C@H]1O` (some centres undefined), for which the outcome in the assay on Rattus norvegicus [6] was Active.

With `CCOC(=O)c1cc2cc(-c3ccc(OC)nc3)ccc2oc1=O`, in assay [1], the result was inactive. This molecule also had an inhibition in the assay listed under Rattus norvegicus [2] of 76.9%. In assay [3], this molecule gave a pIC50 of 3.98.

Regarding `CCOC(=O)c1cc2ccccc2oc1=O`, the Activity in assay [1] amounted to 1.82%. The inhibition in the assay listed under Rattus norvegicus [2] was determined as 47%.

`O=C(c1ccccc1)c1cc2ccccc2oc1=O`: the Activity in assay [1] was found to be 30.8%. This molecule also showed an inhibition in the assay listed under Rattus norvegicus [2] of 44.4%.

`CCOC(=O)c1cc2cc(-c3cncnc3)ccc2oc1=O`: the result in assay [1] was inactive. Also, the inhibition in the assay listed under Rattus norvegicus [2] stood at 80.4%. This molecule showed a pIC50 in assay [3] of 4.39.

As for `CC(=O)c1cc2cc(-c3ccc(F)cc3)ccc2oc1=O`, the Activity in assay [1] worked out at 15.6%. The inhibition in the assay filed under Rattus norvegicus [2] was determined as 74.3%. This molecule had a pIC50 in assay [3] of 4.27.

For the molecule `Cc1c(O)ccc2c(CCl)cc(=O)oc12`, the Activity in assay [1] is 28.5%. In the assay listed under Rattus norvegicus [2], this molecule gave an inhibition of 72.7%. Besides, the negative logarithm of the IC50 (pIC50) in assay [3] was 4.16.

On to `O=C(c1ccccc1)c1cc2ccc(O)cc2oc1=O`, for which the outcome in assay [1] was inactive. The molecule also displayed an inhibition in the assay listed under Rattus norvegicus [2] of 53.7%.

Regarding `Cc1c(C#N)c(=O)oc2ccc(-c3ccccc3)cc12`, the Activity in assay [1] is 10.4%. The same molecule returned an inhibition in the assay filed under Rattus norvegicus [2] of 95.5%. Also, the pIC50 in assay [3] is 4.28.

As to `O=C(c1ccccc1)c1cc2cc(Br)ccc2oc1=O`, in assay [1], the Activity came out at 2.22%. For the same molecule, in the assay listed under Rattus norvegicus [2], the inhibition came to 18.1%.

Regarding `CC(=O)c1cc2cc(-c3ccc(N4CCOCC4)cc3)ccc2oc1=O`, the Activity in assay [1] worked out at 20.5%. The molecule further displayed an inhibition in the assay filed under Rattus norvegicus [2] of 85.1%. Further, the negative-log IC50 (pIC50) in assay [3] was 4.31.
